Laboratory results from ChEMBL document CHEMBL1121898, “Potential antiestrogens. Synthesis and evaluation of mammary tumor inhibiting activity of 1,2-dialkyl-1,2-bis(3'-hydroxyphenyl)ethanes” (1981).
Activity calls are given as the source filed them. The rule behind the calls is not given here.

Assays:
[1] = organism: Mus musculus; assay: Predominant components of vaginal smear at a compound concentration of 240 ug was determined using vaginal cornification test; leucocytes (</= 50%), nucleated and cornified, nucleated cellscharacteristic of antiestrogens; type: functional, organism-based
[2] = molecular target: T1, Estrogen receptor (Mus musculus) (UniProt O08537+P19785); assay: Estrogenic activity in uterotrophic test in mice at 2 ug; type: functional
T1 sequence (O08537 whole entry, looked up): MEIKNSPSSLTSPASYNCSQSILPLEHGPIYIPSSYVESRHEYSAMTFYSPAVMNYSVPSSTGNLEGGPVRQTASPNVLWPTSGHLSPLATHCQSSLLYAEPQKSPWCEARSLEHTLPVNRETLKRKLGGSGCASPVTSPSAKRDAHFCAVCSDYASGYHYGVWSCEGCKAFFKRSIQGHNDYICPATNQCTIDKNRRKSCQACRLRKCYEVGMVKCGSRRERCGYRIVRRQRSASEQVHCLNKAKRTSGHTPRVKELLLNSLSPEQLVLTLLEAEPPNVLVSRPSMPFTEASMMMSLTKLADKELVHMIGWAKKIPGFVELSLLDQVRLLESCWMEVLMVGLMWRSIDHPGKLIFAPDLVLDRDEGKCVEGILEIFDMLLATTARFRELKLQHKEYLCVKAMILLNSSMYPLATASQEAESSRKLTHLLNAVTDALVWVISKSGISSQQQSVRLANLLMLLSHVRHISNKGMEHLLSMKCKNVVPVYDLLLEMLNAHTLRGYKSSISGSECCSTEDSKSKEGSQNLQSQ
T1 sequence (P19785 whole entry, looked up): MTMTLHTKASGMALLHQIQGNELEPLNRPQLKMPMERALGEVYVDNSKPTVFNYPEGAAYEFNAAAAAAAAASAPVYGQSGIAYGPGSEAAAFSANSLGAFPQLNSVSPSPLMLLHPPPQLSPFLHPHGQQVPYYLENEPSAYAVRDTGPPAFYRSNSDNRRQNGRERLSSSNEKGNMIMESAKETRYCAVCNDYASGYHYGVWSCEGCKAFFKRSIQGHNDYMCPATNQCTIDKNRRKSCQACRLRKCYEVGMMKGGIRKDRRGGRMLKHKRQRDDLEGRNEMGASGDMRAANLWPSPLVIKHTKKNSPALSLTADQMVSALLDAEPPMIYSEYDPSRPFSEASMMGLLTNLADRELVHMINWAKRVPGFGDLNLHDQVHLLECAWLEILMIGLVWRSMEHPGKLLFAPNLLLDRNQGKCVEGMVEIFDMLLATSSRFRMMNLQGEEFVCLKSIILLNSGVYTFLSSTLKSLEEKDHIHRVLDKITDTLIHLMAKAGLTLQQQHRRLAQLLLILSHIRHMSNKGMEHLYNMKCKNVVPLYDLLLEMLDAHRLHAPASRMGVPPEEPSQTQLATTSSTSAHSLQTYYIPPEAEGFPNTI
Method in brief: (§1)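 Uterine growth stimulation in immature female NMRI mice, 20 days old (14.5 ± 1.2 g), 10 per group. Test compound in 0.1 mL olive oil was given sc daily for 3 days. Uteri were excised 24 h after the final injection and weighed. Effect is reported as mean ± SD.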

[3] = molecular target: T1, Estrogen receptor (Mus musculus); assay: Antiestrogenic activity in uterotrophic test in mice at 2.7 ug; type: functional
Method in brief: (§2)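 Immature female NMRI mice, 20 days old (14.5 ± 1.2 g), randomly grouped 10 per group. Each received a daily sc injection for 3 days of 0.1 mL olive oil solution containing test compound, together with estrone to stimulate uterine growth. Uteri were removed 24 h after the last injection and weighed. Results are reported as % inhibition of the estrone-stimulated uterine weight gain, mean ± SD.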

[4] = molecular target: T1, Estrogen receptor (Mus musculus); assay: Antiestrogenic activity in uterotrophic test in mice at 240 ug; type: functional; method in brief: as §2
[5] = molecular target: T1, Estrogen receptor (Mus musculus); assay: Inhibitory activity in mouse uterine weight test at 2.7 ug; type: functional
Method in brief: (§3)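 Antiuterotrophic (Dorfman) assay in immature 20-day-old female NMRI mice, groups of 10. Uterine growth was stimulated with estrone (0.1 μg) and the test compound was given alongside it, sc daily for 3 days in 0.1 mL olive oil. Uteri were taken 24 h after the last dose. Uterine weight is reported as means ± SD and inhibition as % of the estrone-stimulated response.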

[6] = molecular target: T1, Estrogen receptor (Mus musculus); assay: Inhibitory activity in mouse uterine weight test at 5 ug; type: functional; method in brief: as §3
[7] = organism: Mus musculus; assay: Vaginal cornification test in mice at 2.7 ug; predominant cellular component leucocytes (diestrus); type: functional, organism-based
[8] = molecular target: T1, Estrogen receptor (Mus musculus); assay: Inhibitory activity in mouse uterine weight test at 80 ug; type: functional
Method in brief: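 Immature female NMRI mice, 20 days old (14.5 ± 1.2 g), in random groups of 10. They received sc injections daily for 3 days of 0.1 mL olive oil containing test compound, with estrone 0.1 μg given to stimulate uterine growth. Uteri were removed 24 h after the last injection and weighed (mean ± SD). Result is percent inhibition of the estrone-stimulated uterine weight gain.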

[9] = molecular target: T1, Estrogen receptor (Mus musculus); assay: Antiestrogenic activity in uterotrophic test in mice at 5 ug; type: functional; method in brief: as §2
[10] = molecular target: T1, Estrogen receptor (Mus musculus); assay: Antiestrogenic activity in uterotrophic test in mice at 27 ug; type: functional; method in brief: as §2
[11] = organism: Mus musculus; assay: Vaginal cornification test in mice at 27 ug; predominant cellular component leucocytes (diestrus); type: functional, organism-based
[12] = organism: Mus musculus; assay: Predominant components of vaginal smear at a compound concentration of 80 ug was determined using vaginal cornification test; leucocytes (</= 50%), nucleated and cornified, nucleated cellscharacteristic of antiestrogens; type: functional, organism-based
[13] = molecular target: T1, Estrogen receptor (Mus musculus); assay: Estrogenic activity in uterotrophic test in mice at 0 ug; type: functional; method in brief: as §1
[14] = molecular target: T1, Estrogen receptor (Mus musculus); assay: Inhibitory activity in mouse uterine weight test at 240 ug; type: functional; method in brief: as §3
[15] = organism: Mus musculus; assay: Vaginal cornification test in mice at 0 ug; predominant cellular component leucocytes (diestrus); type: functional, organism-based
Method in brief: (§4)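 Female NMRI mice (~15 g) were ovariectomized; castration was confirmed at 10 days by leucocyte smears. Mice were primed with estradiol 3-benzoate 0.2 μg, and only responders showing estrus were kept. Groups of three received sc test compound in 0.1 mL olive oil daily for 3 days. Saline vaginal smears were taken 6, 24, 30, 48 and 54 h after the last dose and scored by Allen-Doisy.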

[16] = molecular target: T1, Estrogen receptor (Mus musculus); assay: Antiestrogenic activity in uterotrophic test in mice at 0 ug; type: functional; method in brief: as §2
[17] = molecular target: T1, Estrogen receptor (Mus musculus); assay: Antiestrogenic activity in uterotrophic test in mice at 80 ug; type: functional; method in brief: as §2
[18] = organism: Mus musculus; assay: Vaginal cornification test in mice at 5 ug; predominant cellular component leucocytes (diestrus); type: functional, organism-based; method in brief: as §4
[19] = molecular target: T1, Estrogen receptor (Mus musculus); assay: Estrogenic activity in uterotrophic test in mice at 60 ug; type: functional
Method in brief: (§5)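 Immature (20-day-old) female NMRI mice, 14.5 ± 1.2 g, randomized into groups of 10. Given the test compound sc daily for 3 days in 0.1 mL olive oil. Uteri removed 24 h after the last injection; uterine weight taken as the read-out, means ± SD. Dose in μg.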

[20] = molecular target: T1, Estrogen receptor (Mus musculus); assay: Estrogenic activity in uterotrophic test in mice at 20 ug; type: functional; method in brief: as §1
[21] = molecular target: T1, Estrogen receptor (Mus musculus); assay: Estrogenic activity in uterotrophic test in mice at 533 ug; type: functional; method in brief: as §5
[22] = molecular target: T1, Estrogen receptor (Mus musculus); assay: Estrogenic activity in uterotrophic test in mice at 180 ug; type: functional; method in brief: as §1
[23] = system: Estrogen receptor (Bos taurus); assay: Displacement of [3H]estradiol from calf estrogen receptor
[24] = molecular target: T1, Estrogen receptor (Mus musculus); assay: Inhibitory activity in mouse uterine weight test at 27 ug; type: functional; method in brief: as §3

Effect [2]: 11.8
Effect [3]: 38.1
Effect [4]: 31.7
inhibition [5]: 4%
inhibition [6]: 18%
inhibition [8]: 28%
Effect [9]: 34.1
Effect [10]: 33.2
Effect [13]: 10
inhibition [14]: 27%
Effect [16]: 11.4
Effect [17]: 31.5
Effect [19]: 19
Effect [20]: 14.5
Effect [21]: 31.3
Effect [22]: 32.6
Ka [23]: 110000 M⁻¹
inhibition [24]: 22%
SMILES: CC(C)CC(c1cccc(O)c1)C(CC(C)C)c1cccc(O)c1 (centres undefined)
Activity [1]: Weak activity
Activity [7]: inactive
Activity [11]: inactive
Activity [12]: Weak activity
Activity [15]: inactive
Activity [18]: inactive
